The target of experiment [1] is Human immunodeficiency virus 1. The experiment can be described thus: Anti-HIV-1 activity in MT-4 cells.
Experiment [2] deals with MT4. The experiment is described as follows: Dose required to reduce the viability of mock-infected cells by 50%. In kind it is functional. As to conditions: Homo sapiens. In outline:
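Mock-infected MT-4 cells were run in parallel with the antiviral assay: 1 × 10^4 cells/well, serial compound dilutions, 4 days at 37 °C. Viability was read by MTT. CC50 is the dose that reduces viability by 50%; mean of at least two experiments.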

The target of experiment [3] is Human immunodeficiency virus type 1 reverse transcriptase (Human immunodeficiency virus 1, UniProt Q72547). The experiment can be described thus: Dose required to inhibit the HIV-1 Reverse transcriptase activity by 50%. In outline: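 Highly purified recombinant wild-type HIV-1 RT, RNA-dependent polymerase activity. Buffer: 50 mM Tris-HCl pH 7.8, 80 mM KCl, 6 mM MgCl2, 1 mM DTT, 0.1 mg/mL BSA. Template/primer: poly(rC)/oligo(dG)12-18 at 0.5 OD260 unit/mL. Substrate: [3H]dGTP (1 Ci/mmol). Incubated 30 min at 37 °C; acid-insoluble radioactivity read on glass fibre filters.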

Experiment [4] relates to Human immunodeficiency virus 1. The experiment is described as follows: Dose required to achieve 50% protection of MT-4 cells from HIV-1 induced cytopathogenicity. In kind it is functional, organism-based. As to conditions: Human immunodeficiency virus 1, MT4. In outline: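 MT-4 cells (1 × 10^4/well) in RPMI 1640 with 10% FCS were infected with 100 CCID50 of HIV-1 IIIB, with or without serial dilutions of compound (DMSO stock diluted in medium). After 4 days at 37 °C, viable cells were counted by MTT. EC50 is the dose giving 50% protection from virus-induced cytopathicity; mean of at least two experiments.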

The nature of experiment [5]: (§1) Selectivity Index (CC50:EC50 Ratio). In outline:
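Ratio of CC50 (MTT viability of mock-infected MT-4 cells) to EC50 (MTT protection of MT-4 cells from HIV-1 IIIB cytopathicity, 100 CCID50, 4 days at 37 °C).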

The test system of experiment [6] is MT4. The description is as §1. The experiment is classed as functional.

Where only a bound is given, the exact number is not on record here.

The EC50 is the concentration at which the effect is half-maximal. In the case of `Cc1ncc([N+](=O)[O-])n1CCOC(c1ccccc1)c1ccc(C(C)(C)C)cc1` (configuration not stated), in experiment [1], a half-maximal effect (EC50) was put at 3.98 µM.

The CC50 is the concentration at which the toxic effect on the cells reaches its halfway point. The low end stands for greater toxicity to the cells, the high end for lower toxicity to the cells. Broadly, the IC50 is the concentration needed to halve the response being measured. A low value points to greater potency in that assay. In the experiment on MT4 [2], `Cc1ncc([N+](=O)[O-])n1CCOC(c1ccccc1)c1cccc([N+](=O)[O-])c1` (configuration not stated) came in with a CC50 of 92.5 µM. The compound also came in with an IC50 in experiment [3] of 300 nM. For the same compound, the EC50 in experiment [4] is 600 nM. Moreover, the Selectivity index in experiment [5] worked out at 154.

Compound `Cc1ncc([N+](=O)[O-])n1CCOC(c1ccccc1)c1ccccc1F` (configuration not stated) yielded a CC50 in the experiment with MT4 [2] of 63 µM. The Selectivity index in the experiment on MT4 [6] was 315. In experiment [3], this compound gave an IC50 of 400 nM. The compound also yielded an EC50 in experiment [4] of 200 nM.

In the case of `Cc1ncc([N+](=O)[O-])n1CCOC(c1ccccc1)c1cccc(F)c1` (configuration not stated), in the experiment on MT4 [2], the CC50 was > 200 µM. Also, in the experiment on MT4 [6], the Selectivity index was >2000. For the same compound, 500 nM corresponded to half-maximal inhibition in experiment [3] (IC50). In addition, a half-maximal effect in experiment [4] (EC50) was put at 100 nM.

For `CC(=O)Nc1ccc(C(OCCn2c([N+](=O)[O-])cnc2C)c2ccccc2)cc1` (configuration not stated), the CC50 with MT4 [2] was > 200 µM. The EC50 in experiment [4] was > 200000 nM.

With `COc1ccc(C(OCCn2c([N+](=O)[O-])cnc2C)c2ccccc2)cc1` (configuration not stated), the CC50 with MT4 [2] is > 200 µM. For the same compound, the Selectivity index with MT4 [6] was >2. This compound yielded an EC50 in experiment [4] of 86000 nM.

Turning to `Cc1ncc([N+](=O)[O-])n1CCOC(c1ccccc1)c1cc(Cl)cc(Cl)c1` (configuration not stated), the CC50 with MT4 [2] was > 200 µM. The Selectivity index with MT4 [6] is given as >4. The response in experiment [4] was half-maximal at 45000 nM (EC50).

As for `Cc1ncc([N+](=O)[O-])n1CCOC(c1ccccc1)c1ccc(F)cc1` (configuration not stated), in experiment [1], a half-maximal response (EC50) required 0.891 µM.

For the compound `Cc1ncc([N+](=O)[O-])n1CCOC(c1ccccc1)c1ccccc1`, in the experiment with MT4 [2], the CC50 is > 200 µM. Moreover, the Selectivity index in the experiment with MT4 [6] is >1000. The compound further gave an EC50 in experiment [4] of 200 nM.

`Cc1cc(C)cc(C(OCCn2c([N+](=O)[O-])cnc2C)c2ccccc2)c1` (configuration not stated) had a half-maximal cytotoxic concentration (CC50) with MT4 [2] of 200 µM. Further, in the experiment with MT4 [6], the Selectivity index was >500. Further, the EC50 in experiment [4] is 400 nM.

As for `Cc1ccc(C(OCCn2c([N+](=O)[O-])cnc2C)c2ccccc2)cc1` (configuration not stated), the EC50 in experiment [1] is 1.41 µM.

For the compound `Cc1ncc([N+](=O)[O-])n1CCOC(c1ccccc1)c1ccc(Cl)c(Cl)c1` (configuration not stated), half-maximal cytotoxicity in the experiment on MT4 [2] (CC50) was put at 200 µM. For the same compound, the Selectivity index with MT4 [6] is recorded as >2. Also, the EC50 in experiment [4] turned out to be 97000 nM.

For the compound `Cc1ncc([N+](=O)[O-])n1CCOC(c1ccccc1)c1ccc2ccccc2c1` (configuration not stated), the CC50 in the experiment with MT4 [2] is > 200 µM. The Selectivity index in the experiment with MT4 [6] is reported as >1.8. This compound also registered an EC50 in experiment [4] of 106000 nM.

As to `Cc1cccc(C(OCCn2c([N+](=O)[O-])cnc2C)c2ccccc2)c1` (configuration not stated), the CC50 in the experiment on MT4 [2] was > 200 µM. Further, the Selectivity index in the experiment with MT4 [6] is recorded as >2000. Besides, the IC50 in experiment [3] is 300 nM. This compound returned an EC50 in experiment [4] of 100 nM.

For `Cc1ncc([N+](=O)[O-])n1CCCOC(c1ccccc1)c1ccccc1`, the CC50 with MT4 [2] turned out to be 96.5 µM. In addition, the Selectivity index with MT4 [6] is 3. For the same compound, in experiment [4], it took 35000 nM to reach a half-maximal effect (EC50).

In the experiment with MT4 [2], `Cc1ncc([N+](=O)[O-])n1CCOC(c1ccccc1)c1ccc([N+](=O)[O-])cc1` (configuration not stated) came in with a CC50 of 111 µM. The EC50 in experiment [4] is 5000 nM. For the same compound, in experiment [5], the Selectivity index is 22.

With `CC(C)Nc1cccnc1N1CCN(C(=O)c2cc3cc(NS(C)(=O)=O)ccc3[nH]2)CC1` [DELAVIRDINE], the CC50 in the experiment on MT4 [2] was > 30 µM. In experiment [4], this compound showed an EC50 of 10 nM.

On to `Cc1ncc([N+](=O)[O-])n1CCOC(c1ccccc1)c1cc(F)cc(F)c1` (configuration not stated), for which the CC50 with MT4 [2] was > 200 µM. Further, in the experiment with MT4 [6], the Selectivity index is listed as >200. Besides, the response in experiment [4] was half-maximal at 1000 nM (EC50).

`Cc1ncc([N+](=O)[O-])n1CCOC(c1ccccc1)c1ccc(-c2ccccc2)cc1` (configuration not stated) gave an EC50 in experiment [1] of 17 µM.

`Cc1ncc([N+](=O)[O-])n1CCOC(c1ccccc1)c1ccc(Cl)cc1` (configuration not stated) showed an EC50 in experiment [1] of 12 µM.

Compound `Cc1ccccc1C(OCCn1c([N+](=O)[O-])cnc1C)c1ccccc1` (configuration not stated) gave a 50% cytotoxic concentration (CC50) in the experiment on MT4 [2] of 76 µM. Also, in the experiment with MT4 [6], the Selectivity index is listed as 380. In addition, 200 nM corresponded to half-maximal inhibition in experiment [3] (IC50). The EC50 in experiment [4] was found to be 200 nM.

In the case of `Cc1ncc([N+](=O)[O-])n1CCOC(c1ccccc1)c1cccc(-n2cccc2)c1` (configuration not stated), the CC50 with MT4 [2] is > 200 µM. The Selectivity index in the experiment on MT4 [6] is listed as >14. The EC50 in experiment [4] was 14000 nM.

`Cc1ncc([N+](=O)[O-])n1CCOC(c1ccccc1)c1cccc(Cl)c1` (configuration not stated): the CC50 in the experiment with MT4 [2] is > 200 µM. For the same compound, the Selectivity index with MT4 [6] is given as >1000. This compound showed an IC50 in experiment [3] of 500 nM. The same compound came in with an EC50 in experiment [4] of 200 nM.

Take `Cc1ncc([N+](=O)[O-])n1CCOC(c1ccccc1)c1ccccc1Cl` (configuration not stated): the CC50 in the experiment with MT4 [2] was 52 µM. Besides, the Selectivity index in the experiment on MT4 [6] was found to be 85. In experiment [3], this compound returned an IC50 of 600 nM. This compound yielded an EC50 in experiment [4] of 600 nM.

The record behind these values is ChEMBL document CHEMBL1135911, “Synthesis, biological evaluation, and binding mode of novel 1-[2-(diarylmethoxy)ethyl]-2-methyl-5-nitroimidazoles targeted at the HIV-1 reverse transcriptase” (J Med Chem, 2002).
